Measured values of several laboratories.
Target: Receptor tyrosine-protein kinase erbB-4 (ERBB4, Homo sapiens, UniProt Q15303)

`Cn1cncc1[C@@](O)(COc1ccc(C#N)cc1-c1ccc(OC(F)(F)F)cc1)c1ccc(C#N)cc1` has a remaining binding of 100% (cell-free assay; competition with immobilised ligand; 1 µM).
The inhibition of `Cn1cc(-c2cc(F)cc(N3CCn4c(cc5c4CCCC5)C3=O)c2CO)cc(Nc2ccc(N3CCN(C4COC4)CC3)cn2)c1=O` is reported as 8% (enzyme activity; inhibitor; 0.1 µM).
`C#Cc1n[nH]c2c(-c3cn([C@@H](C)c4ccccc4)c(=O)[nH]c3=O)cc(F)cc12` gave an inhibition of -16.5% (enzyme activity; inhibitor; 0.1 µM).
With `COc1ncccc1-c1cnn2ccc(N3CCN(C(=O)OC(C)C)CC3)nc12` the remaining binding was 100% (binding; competition with immobilised ligand; 1 µM).
The inhibition of `Cn1cc(-c2cccc(N3CCc4c(sc5c4CC(C)(C)C5)C3=O)c2CO)cc(Nc2ccncn2)c1=O` is reported as 0% (enzyme activity; inhibitor; 1 µM).
With `CC(C)(C)c1cc(C=C(C#N)C#N)cc(Br)c1O` the remaining activity was 94% (enzyme activity; inhibitor; 0.5 µM).
With `COc1cc(Nc2ncc(F)c(Nc3ccc4c(n3)NC(=O)C(C)(C)O4)n2)cc(OC)c1OC` the inhibition was 89% (binding; competition with immobilised ligand; 10 µM).
For `N#CC1(c2ccccn2)CCN(Cc2cc(C(=O)O)c(=O)n3ccccc23)CC1`, the remaining binding was 72% (cell-free assay; competition with immobilised ligand; 1 µM).
For `Cc1nn(C)cc1-c1nc2c(N3CCN(Cc4ccc(Cl)cc4)CC3)c(Cl)cnc2[nH]1`, the remaining binding was 100% (binding; competition with immobilised ligand; 1 µM).
`C#Cc1n[nH]c2c(-c3cn([C@@H](C)c4ccccn4)c(=O)[nH]c3=O)cc(F)cc12` has an inhibition of -15.6% (enzyme activity; inhibitor; 0.1 µM).
For `Nc1ncc(-c2nc(N3CCOCC3)nc(N3CCOCC3)n2)c(C(F)F)n1`, the remaining binding was 60% (binding; competition with immobilised ligand; 10 µM).
For `O=c1[nH]c2ccccc2n1C1CCN(Cc2ccc(-c3[nH]c4cc5ncnc5cc4nc3-c3ccccc3)cc2)CC1`, the remaining signal was 105% (cell-free assay; 0.5 µM).
